Data published in ChEMBL document CHEMBL1132319, “2,3-Dihydro-2-oxo-1H-benzimidazole-1-carboxamides with selective affinity for the 5-HT(4) receptor: synthesis and structure-affinity and structure-activity relationships of a new series of partial agonist and antagonist derivatives” (J Med Chem, 1999).

Legend:
[1] = target: T1, Serotonin 3 (5-HT3) receptor (Rattus norvegicus, UniProt P35563+Q9JJ16); test: Inhibitory concentration against 5-hydroxytryptamine 3 receptor in rat entorhinal cortex using [3H]-LY 278584 as radioligand
T1 sequence (P35563 whole entry): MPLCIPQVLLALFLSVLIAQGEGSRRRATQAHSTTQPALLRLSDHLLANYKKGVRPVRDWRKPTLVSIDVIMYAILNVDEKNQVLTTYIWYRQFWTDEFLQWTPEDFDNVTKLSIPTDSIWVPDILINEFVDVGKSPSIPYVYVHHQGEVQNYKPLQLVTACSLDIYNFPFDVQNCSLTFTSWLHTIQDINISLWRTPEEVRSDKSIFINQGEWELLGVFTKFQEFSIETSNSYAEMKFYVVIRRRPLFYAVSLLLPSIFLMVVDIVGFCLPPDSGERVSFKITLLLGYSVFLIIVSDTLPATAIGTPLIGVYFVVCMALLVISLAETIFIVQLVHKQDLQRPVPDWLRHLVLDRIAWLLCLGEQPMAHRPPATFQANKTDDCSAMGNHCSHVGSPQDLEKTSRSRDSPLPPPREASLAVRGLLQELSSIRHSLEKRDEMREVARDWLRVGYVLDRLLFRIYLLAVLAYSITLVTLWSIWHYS
T1 sequence (Q9JJ16 whole entry): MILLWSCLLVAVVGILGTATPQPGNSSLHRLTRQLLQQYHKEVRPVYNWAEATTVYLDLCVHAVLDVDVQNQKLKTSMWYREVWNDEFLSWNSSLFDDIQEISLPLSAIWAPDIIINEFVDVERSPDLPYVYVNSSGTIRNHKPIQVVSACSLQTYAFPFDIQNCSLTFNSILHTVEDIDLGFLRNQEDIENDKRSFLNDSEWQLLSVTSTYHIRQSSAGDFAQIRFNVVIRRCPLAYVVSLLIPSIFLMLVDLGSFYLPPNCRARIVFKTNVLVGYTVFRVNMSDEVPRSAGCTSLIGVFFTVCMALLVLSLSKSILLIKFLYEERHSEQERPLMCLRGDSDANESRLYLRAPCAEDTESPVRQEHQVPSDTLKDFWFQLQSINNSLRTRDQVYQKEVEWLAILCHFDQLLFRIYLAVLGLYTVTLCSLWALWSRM
Outline: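 Male Wistar rat entorhinal cortex membranes in 50 mM Tris-HCl with 5 mM CaCl2, 0.1% ascorbate and 10 μM pargyline (1:40 wt/vol, 500–600 μg protein), with 2 nM [3H]LY 278584. Nonspecific binding with 10 μM 5-HT.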

[2] = target: T2, 5-hydroxytryptamine receptor 4 (Cavia porcellus, UniProt O70528); test: Displacement of [3H]GR-113808 from 5-hydroxytryptamine 4 receptor in guinea pig striatum
Outline: (§1)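 Male Dunkin–Hartley guinea pig striatal membranes in 50 mM Hepes pH 7.4 (1:80 wt/vol, 800–900 μg protein) with 0.1 nM [3H]GR 113808. Nonspecific binding with 10 μM 5-HT. Incubated 30 min at 25 °C, then filtered on PEI-treated filters and counted by scintillation. 10–12 displacer concentrations; two experiments in triplicate; IC50 and Ki.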

[3] = tested on: 5-HT4 receptor (Rattus norvegicus); test: Agonistic activity against 5-hydroxytryptamine 4 receptor
[4] = tested on: 5-HT4 receptor (Rattus norvegicus); test: Antagonistic activity against 5-hydroxytryptamine 4 receptor
[5] = target: T2, 5-hydroxytryptamine receptor 4; test: Binding affinity against 5-hydroxytryptamine 4 receptor in guinea pig striatum using [3H]GR-113808 as radioligand; outline: as §1

T2 sequence (O70528 whole entry): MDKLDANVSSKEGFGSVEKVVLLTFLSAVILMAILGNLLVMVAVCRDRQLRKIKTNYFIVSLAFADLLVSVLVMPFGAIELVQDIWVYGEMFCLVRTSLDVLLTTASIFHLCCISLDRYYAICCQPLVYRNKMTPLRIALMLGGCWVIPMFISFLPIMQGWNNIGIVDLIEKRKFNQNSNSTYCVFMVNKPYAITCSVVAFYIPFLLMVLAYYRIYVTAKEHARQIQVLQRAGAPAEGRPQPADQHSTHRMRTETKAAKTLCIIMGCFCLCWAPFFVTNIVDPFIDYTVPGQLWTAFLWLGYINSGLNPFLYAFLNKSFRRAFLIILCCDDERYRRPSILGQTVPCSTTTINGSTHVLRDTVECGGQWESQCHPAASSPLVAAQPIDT

Compound	IC50 [1]	IC50 [2]	Intrinsic activity [3]	pKb [4]	Ki [1]	Ki [5]
COc1ccc2c(c1)n(C(=O)NCCN1CCN(C)CC1)c(=O)n2C(C)C	> 1000 nM	> 1000 nM	< 0.3	< 6		
CC(C)n1c(=O)n(C(=O)NN2CCN(C)CC2)c2ccccc21		> 1000 nM	< 0.3	< 6	201 nM	
Cn1cc(C(=O)OCC2CCN(CCNS(C)(=O)=O)CC2)c2ccccc21	> 1000 nM					0.11 nM
CN1CCN(CCNC(=O)n2c(=O)n(Cc3ccccc3)c3ccccc32)CC1	> 1000 nM	> 1000 nM	< 0.3	< 6		
CC(C)n1c(=O)n(C(=O)NCCCN2CCN(C)CC2)c2ccccc21	> 1000 nM	> 1000 nM	< 0.3	< 6		
CCCCn1c(=O)n(C(=O)NCCN2CCN(C)CC2)c2ccccc21	> 1000 nM	> 1000 nM	< 0.3	< 6		
C=CC[N+]1(C)CCN(CCNC(=O)n2c(=O)n(C(C)C)c3ccccc32)CC1	> 1000 nM		< 0.3	6.28		56.3 nM
CCCCN1CCN(CCNC(=O)n2c(=O)n(CC)c3ccccc32)CC1	> 1000 nM		< 0.3	7.73		34.1 nM
CC(C)n1c(=O)n(C(=O)NCCN2CCN(C)CC2)c2cc(F)c([N+](=O)[O-])cc21	> 1000 nM	> 1000 nM				
CCN1CCN(CCNC(=O)n2c(=O)n(C(C)C)c3ccccc32)CC1	> 1000 nM		0.87	6.62		104 nM
CC(C)n1c(=O)n(C(=O)NCCN2CCN(C)CC2)c2cc(F)c(N)cc21	> 1000 nM	> 1000 nM	< 0.3	< 6		
CN1CCN(CCNC(=O)n2c(=O)n(C)c3ccccc32)CC1	> 1000 nM		0.42	< 6		306 nM
CC(C)n1c(=O)n(C(=O)NCN2CCN(C)CC2)c2ccccc21		> 1000 nM			309 nM	
CC(C)n1c(=O)n(C(=O)NCCN2CCN(C)CC2)c2cc(Cl)ccc21	> 1000 nM	> 1000 nM	0.7	< 6		
CC(C)n1c(=O)n(C(=O)NCCN2CCN(Cc3ccc(F)cc3)CC2)c2ccccc21	> 1000 nM					262 nM
CC(C)N1CCN(CCNC(=O)n2c(=O)n(C(C)C)c3ccccc32)CC1	> 1000 nM					89.8 nM
CCCCN1CCN(CCNC(=O)n2c(=O)n(C3CC3)c3ccccc32)CC1	> 1000 nM		0.46	7.51		13.3 nM
CC(C)n1c(=O)n(C(=O)NC2CC3CCC(C2)N3C)c2ccccc21 (centres undefined)					0.5 nM	63.9 nM
CCCN1CCN(CCNC(=O)n2c(=O)n(C3CC3)c3ccccc32)CC1	> 1000 nM		0.41	7.46		8.2 nM
CCCN1CCN(CCNC(=O)n2c(=O)n(CC)c3ccccc32)CC1	> 1000 nM					16.9 nM

Compound	IC50 [1]	IC50 [2]	Intrinsic activity [3]	pKb [4]	Ki [1]	Ki [5]
CN1CCN(CNC(=O)n2c(=O)n(C3CC3)c3ccccc32)CC1	> 1000 nM		0.53	6.19		49.4 nM
C=CCn1c(=O)n(C(=O)NCCN2CCN(C)CC2)c2ccccc21	> 1000 nM	> 1000 nM	0.63	< 6		
Cc1cccc2c1n(C(C)C)c(=O)n2C(=O)NCCN1CCN(C)CC1						216 nM
CC(C)n1c(=O)n(C(=O)NCCN2CCN(C)CC2)c2cc(F)ccc21	> 1000 nM		0.67	6.88		108 nM
CC(C)n1c(=O)n(C(=O)NCCN2CCN(Cc3ccc4c(c3)OCO4)CC2)c2ccccc21	> 1000 nM	> 1000 nM	0.3	< 6		
CN1CCN(CCCNC(=O)n2c(=O)n(C3CC3)c3ccccc32)CC1	> 1000 nM		0.46	6.4		39.7 nM
CCCn1c(=O)n(C(=O)NCCN2CCN(C)CC2)c2ccccc21	> 1000 nM		0.48	< 6		253 nM
CC(C)n1c(=O)n(C(=O)NCCN2CCN(C)CC2)c2ccccc21	> 1000 nM		0.94	< 6		91.1 nM
CC(C)N1CCN(CCNC(=O)n2c(=O)n(C3CC3)c3ccccc32)CC1	> 1000 nM					6.7 nM
CC(C)n1c(=O)n(C(=O)NCCN2CCN(CCCOc3ccc(F)cc3)CC2)c2ccccc21	> 1000 nM					375 nM
CCCC[N+]1(C)CCN(CCNC(=O)n2c(=O)n(C(C)C)c3ccccc32)CC1	> 1000 nM		0.93	6		66.3 nM
CCN1CCN(CCNC(=O)n2c(=O)n(CC)c3ccccc32)CC1	> 1000 nM					17.9 nM
CCn1c(=O)n(C(=O)NCCN2CCN(C)CC2)c2ccccc21	> 1000 nM		< 0.3	6.79		75.4 nM
CCCCN1CCN(CCNC(=O)n2c(=O)n(C(C)C)c3ccccc32)CC1	> 1000 nM					38.9 nM
CCCN1CCN(CCNC(=O)n2c(=O)n(C(C)C)c3ccccc32)CC1	> 1000 nM		0.68	6.89		87.3 nM
CC(C)n1c(=O)n(C(=O)NCCN2CC[N+](C)(C)CC2)c2ccccc21	> 1000 nM		0.75	< 6		68.5 nM
CN1CCN(CCNC(=O)n2c(=O)n(CCc3ccccc3)c3ccccc32)CC1	> 1000 nM	> 1000 nM				
CCn1c(=O)n(C(=O)NCCN2CCN(C(C)C)CC2)c2ccccc21	> 1000 nM					25.2 nM
CN1CCN(CCNC(=O)n2c(=O)n(C3CC3)c3ccccc32)CC1	> 1000 nM					10.2 nM
CN1CCN(CCNC(=O)n2c(=O)[nH]c3ccccc32)CC1	> 1000 nM	1000 nM	0.35	< 6		
